Consider 40 compounds from ChEMBL document CHEMBL4513216, “Probing the Open Global Health Chemical Diversity Library for Multistage-Active Starting Points for Next-Generation Antimalarials” (ACS Infect Dis, 2020).

The series is described as follows: Toxicity liver stage against HepG2, at 10uM. It counts as cell-based. The arrangement: test concentration 10 uM, cell line HepG2-A16-CD81EGFP. The settings on record: human, HepG2-A16-CD81EGFP cells; read-out: INHIBITION
A digest of the protocol:
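Uninfected HepG2-A16-CD81EGFP cells, 3 × 10^3 per well, 1536-well, plated on prespotted compound at 10 μM final, parasite-free screening media added to match infected plates; puromycin 10 μM positive, DMSO 0.5% negative; run in parallel with 48 h PbLuc assay at 37 °C, 5% CO2; viability by CellTiter-Glo luminescence, normalized to controls.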
In the case of `CC(=O)N1CCOC[C@H](Oc2ccc(C(F)(F)F)cc2)C1`, the cytotoxicity at 10 µM was found to be 2.65%.

Regarding `Cc1cc2nc(CO[C@H]3CN(C4CCC4)C[C@H]3F)[nH]c2cc1C`, the cytotoxicity at 10 µM turned out to be 1.56%.

For the compound `COCCCNc1c(-c2ccc(C)cc2)c(=O)c1=O`, the cytotoxicity at 10 µM worked out at 12.5%. As for `CC(=O)c1cn(CC(=O)N[C@H](C(=O)O)C(C)C)c2ccccc12`, the figure is -7.06%.

For the compound `COCCc1nnc(NC(=O)Cc2ccccc2Cl)o1`, the cytotoxicity at 10 µM was -6.95%. For `CC(C)OCCC(=O)NS(=O)(=O)N1CCOc2ccccc21` the value was -0.955%. For `CNC(=O)NCC(=O)N(C)C(c1ccc(Cl)cc1)c1cccnc1` (stereo not given) the value was 9.61%.

In the case of `O=C(NCC[S+]([O-])Cc1ccccc1)c1ccc2[nH]c(=O)[nH]c2c1` (stereo not given), the cytotoxicity at 10 µM was 6.11%.

Turning to `COCCCC(=O)Nc1cccnc1N1CCCCC1`, the cytotoxicity at 10 µM was -6.34%. `Cc1nc(C)c(C(=O)N2CCCc3c(F)cccc32)o1`: the cytotoxicity at 10 µM was -6.75%.

Turning to `Cc1occc1C(=O)N1CCOC2(CCCC2)C1`, the cytotoxicity at 10 µM is -10.9%. With `CN(Cc1cnn(C)c1)S(=O)(=O)N1CCc2ccccc2C1`, the cytotoxicity at 10 µM was -6.47%. As for `Cc1n[nH]c(C2CN(C(=O)c3csnn3)CCO2)n1` (stereo not given), the cytotoxicity at 10 µM was 2.74%.

For the compound `CNC(=O)C(C)(C)CNC(=O)Nc1ccc(C)cn1`, the cytotoxicity at 10 µM stood at 0.973%. As for `CC(C)N(C)C(=O)c1ccc(Cl)c(NC(=O)CCN2C(=O)CCC2=O)c1`, the figure is -2.63%. Turning to `Cc1ccccc1S(=O)(=O)NC(=O)C1(c2ccccc2)CCC1`, the cytotoxicity at 10 µM is -6.9%.

Take `Cc1cc(C(=O)N2CCN(Cn3cc(Cl)cn3)CC2)c(C)o1`: the cytotoxicity at 10 µM turned out to be 10.9%.

With `CCS(=O)(=O)NC(C(=O)NC)c1ccc(F)c(F)c1` (stereo not given), the cytotoxicity at 10 µM was -9.06%. Take `N#Cc1cc(NC(=O)c2ccsc2)ccc1N1CCC(O)CC1`: the cytotoxicity at 10 µM was determined as 4.77%. For the compound `c1cnnc(N2CCCC2CNCc2nc3ccccc3o2)c1` (stereo not given), the cytotoxicity at 10 µM is -10.9%.

For the compound `Cc1cnc(C(=O)N2CCCN(Cc3csc(C)n3)CC2)cn1`, the cytotoxicity at 10 µM is -16%.

As to `CC(C)Nc1nc2c(s1)C(=O)CN(C)C2`, the cytotoxicity at 10 µM is -9.77%. For `CC(C)CC(=O)N1CC(=O)c2sc(NCCc3ccccc3)nc2C1` the value was -0.501%; for `CCCc1ccc(CN2CCC3(CCC(=O)N(CCCOC)C3)CC2)o1`, -1.53%; for `O=C(c1cccc(C2CCNC2)c1)N1CCC(N2CCC(O)CC2)CC1` (stereo not given), 2.18%. On to `O=C(c1ccc(-n2cnnc2)cc1Cl)N1CCCC2(CCNC2)C1` (stereo not given), for which the cytotoxicity at 10 µM was -5.32%. Consider `O=C(c1ccccn1)C1CCCN(c2nccc(CCC(F)(F)F)n2)C1` (stereo not given), for which the cytotoxicity at 10 µM is -4.27%. Take `CCc1cc(CN(C)C(=O)c2cnc3c(c2)nc(N)n3CC)on1`: the cytotoxicity at 10 µM worked out at 1.3%. As for `CC(C)Oc1cccc(Cc2nc3c([nH]2)CCCNC3=O)c1`, the figure is -12.9%. Turning to `CCCc1cc(CNC2CCN(c3nc(C)cc(C)n3)CC2)on1`, the cytotoxicity at 10 µM came to 7.51%.

In the case of `Cc1nn(CCC(=O)NC(C(=O)O)c2c(C)n[nH]c2C)c(C)c1C` (stereo not given), the cytotoxicity at 10 µM was -2.72%. In the case of `CC(C)[C@H]1COC(=O)N1Cc1nccn1C1CC1`, the cytotoxicity at 10 µM is -15.4%.

For `Cn1ccnc1CN(CCO)C(=O)C1CCN(C(=O)C2CC2)CC1`, the cytotoxicity at 10 µM was 2.55%.

For the compound `CC(=O)N1CCc2[nH]cnc2C12CCN(C(=O)CCn1cccn1)CC2`, the cytotoxicity at 10 µM came to 5.71%. As for `Cc1cc(C)c2c(NC(C)c3nncn3C3CCCC3)ncnc2n1` (stereo not given), the figure is 5.01%; as for `OCC1(Cc2ccc(F)cc2F)CCCN(Cc2ccncc2)C1` (stereo not given), -3.44%; as for `COc1cc(N2CCN(Cc3ccc(C)o3)C(CCO)C2)nc(N)n1` (stereo not given), 2.8%. As for `O=C1CCC(=O)N1c1nn(Cc2ccccc2)cc1Cl`, the figure is -14.4%. With `Cc1ccc(CN2CCc3ncc(CNS(C)(=O)=O)n3CC2)o1`, the cytotoxicity at 10 µM was -9.9%.

Regarding `COc1ccc(-c2cc(CN)nc3ccnn23)cc1`, the cytotoxicity at 10 µM was -5.75%.
